One may read the IC50 as the midpoint of a concentration-inhibition curve. By inhibition is commonly meant how much of the control response was suppressed. The Ki is the dissociation constant of the complex between target and ligand, obtained from inhibition or displacement.

Activity calls are given as the source filed them. No cut-off for these calls is given here.

Here are results for four molecules from ChEMBL document CHEMBL3739387, “Discovery and SAR of Novel and Selective Inhibitors of Urokinase Plasminogen Activator (uPA) with an Imidazo[1,2-a]pyridine Scaffold” (J Med Chem, 2015).

A short description of assay [1]: Inhibition of bovine pancreatic trypsin using Nalpha-benzoyl-D,L-Arg-pNA-HCl as substrate measured for 5 mins by spectrophotometric assay. On the set-up: species or system Bos taurus.
In assay [2] the target is T1, Prothrombin (Homo sapiens, UniProt P00734). The experiment in a line: Inhibition of human plasma thrombin using pyroGlu-Pro-Arg-pNA-HCl as substrate measured for 5 mins by spectrophotometric assay. The class given is cell-free. An outline of the steps: (§1)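 Thrombin from human plasma with pyroGlu-Pro-Arg-pNA (CS-21(66), Km 400 μM) at 415 μM in assay. 50 mM HEPES pH 8.2. pNA release at 405 nm over 5 min at 37 °C, in duplicate.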

Assay [3] deals with T2, Plasminogen (Homo sapiens, UniProt P00747). The experiment in a line: Inhibition of human plasma plasmin using pyroGlu-Pro-Arg-pNA-HCl as substrate measured for 5 mins by spectrophotometric assay. The class given is cell-free. A digest of the protocol:
(§2)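 Plasmin purified from human plasma. Substrate pyroGlu-Pro-Arg-pNA (CS-21(66), Km 400 μM) at 400 μM in assay. HEPES pH 7.0, 37 °C, absorbance at 405 nm followed for 5 min, duplicates.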

For assay [4], the target named is T3, Coagulation factor X (Homo sapiens, UniProt P00742). The experiment in a line: Inhibition of purified human factor 10a using Suc-Ile-Glu(gammaPip)-GlyArg-pNa-HCl as substrate measured for 5 mins by spectrophotometric assay. An outline of the steps:
(§3)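 Purified human factor Xa, substrate Suc-Ile-Glu(γPip)-Gly-Arg-pNA (CS-11(32)) at 411 μM in assay. HEPES pH 8.2. Read at 405 nm for 5 min at 37 °C, duplicate wells.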

The target of assay [5] is T4, Tissue-type plasminogen activator (Homo sapiens, UniProt P00750). The experiment in a line: Inhibition of recombinant human tPA using H-D-Ile-Pro-L-Arg-pNA-2HCl as substrate measured for 5 mins by spectrophotometric assay.
Target sequence in this assay (P00750 whole entry): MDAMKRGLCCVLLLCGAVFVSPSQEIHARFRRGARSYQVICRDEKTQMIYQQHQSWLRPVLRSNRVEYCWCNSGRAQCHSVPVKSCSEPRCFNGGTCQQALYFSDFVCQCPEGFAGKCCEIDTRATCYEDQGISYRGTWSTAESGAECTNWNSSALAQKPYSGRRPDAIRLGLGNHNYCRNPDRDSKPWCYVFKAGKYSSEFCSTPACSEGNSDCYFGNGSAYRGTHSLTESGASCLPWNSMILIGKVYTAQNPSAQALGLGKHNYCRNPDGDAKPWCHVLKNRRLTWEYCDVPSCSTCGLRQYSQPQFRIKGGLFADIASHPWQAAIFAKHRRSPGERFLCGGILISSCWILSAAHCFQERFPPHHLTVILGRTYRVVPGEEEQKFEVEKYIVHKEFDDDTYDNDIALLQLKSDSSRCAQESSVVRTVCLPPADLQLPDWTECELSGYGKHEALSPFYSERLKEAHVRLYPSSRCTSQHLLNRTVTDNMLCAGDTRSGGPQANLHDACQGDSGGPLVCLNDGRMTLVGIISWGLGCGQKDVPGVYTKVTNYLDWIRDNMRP
Assay [6] deals with T5, Urokinase-type plasminogen activator (Homo sapiens, UniProt P00749). The experiment in a line: Inhibition of human uPA using pyro-Glu-Gly-Arg-pNA as substrate assessed as para-nitroaniline release from substrate measured for 5 mins by spectrophotometric assay.
The target in assay [7] is T6, Plasma kallikrein (Homo sapiens, UniProt P03952). The experiment in a line: Inhibition of human plasma kallikrein using D-Pro-Phe-Arg-pNA-2HCl as substrate measured for 5 mins by spectrophotometric assay. The class given is cell-free. A digest of the protocol:
(§4)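 Human plasma kallikrein, chromogenic substrate CS-31(02) (Km 269 μM) at 269 μM in assay. 50 mM HEPES at pH 7.4. Absorbance at 405 nm over 5 min at 37 °C, duplicates.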

Assay [8] deals with T7, Coagulation factor VII (Homo sapiens) (UniProt P08709).
T7 sequence (whole entry): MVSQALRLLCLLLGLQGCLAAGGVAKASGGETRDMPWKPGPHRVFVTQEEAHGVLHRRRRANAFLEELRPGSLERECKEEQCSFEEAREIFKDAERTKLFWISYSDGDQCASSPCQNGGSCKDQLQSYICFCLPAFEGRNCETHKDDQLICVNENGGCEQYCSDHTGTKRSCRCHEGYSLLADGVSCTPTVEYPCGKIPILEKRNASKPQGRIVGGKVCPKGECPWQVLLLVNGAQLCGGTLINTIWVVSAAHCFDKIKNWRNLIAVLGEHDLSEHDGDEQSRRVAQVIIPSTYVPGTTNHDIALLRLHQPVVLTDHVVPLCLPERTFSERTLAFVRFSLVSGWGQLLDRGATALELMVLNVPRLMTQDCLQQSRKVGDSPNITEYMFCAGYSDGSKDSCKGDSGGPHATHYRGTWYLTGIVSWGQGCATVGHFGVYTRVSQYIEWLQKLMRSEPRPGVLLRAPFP
The experiment in a line: Inhibition of purified human factor 7a using MeSO2-Cha-Abu-Arg-pNA as substrate at 100 uM measured for 5 mins by spectrophotometric assay. A digest of the protocol:
(§5)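 Purified human plasma FVIIa with tissue factor (Innovin) present. MeSO2-Cha-Abu-Arg-pNA at 800 μM in assay. Buffer 50 mM HEPES pH 7.5, 100 mM NaCl, 5 mM CaCl2, 0.1% BSA.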

Assay [9] addresses T5, Urokinase-type plasminogen activator. The experiment in a line: Inhibition of human uPA.
Assay [10] deals with T6, Plasma kallikrein. The experiment in a line: Inhibition of human plasma kallikrein using D-Pro-Phe-Arg-pNA-2HCl as substrate at 100 uM measured for 5 mins by spectrophotometric assay. It is filed as cell-free. A digest of the protocol: as §4
For assay [11], the species on record is Homo sapiens. The experiment in a line: Selectivity index, ratio of IC50 for purified human factor 7a to IC50 for human uPA.
Assay [12] is filed under the species Homo sapiens. The experiment in a line: Selectivity index, ratio of IC50 for recombinant human tPA to IC50 for human uPA.
Assay [13] has as its target T1, Prothrombin. The experiment in a line: Inhibition of human plasma thrombin using pyroGlu-Pro-Arg-pNA-HCl as substrate at 100 uM measured for 5 mins by spectrophotometric assay. It is filed as cell-free. A digest of the protocol: as §1
The target of assay [14] is T3, Coagulation factor X. The experiment in a line: Inhibition of purified human factor 10a using Suc-Ile-Glu(yPip)-GlyArg-pNa-HCl as substrate at 100 uM measured for 5 mins by spectrophotometric assay. A digest of the protocol:
as §3

In assay [15] the target is T5, Urokinase-type plasminogen activator. The experiment in a line: Reversible inhibition of human uPA using pyro-Glu-Gly-Arg-pNA as substrate assessed as para-nitroaniline release from substrate measured for 5 mins by spectrophotometry based enzyme kinetics assay.
For a further assay, the species on record is Bos taurus. The experiment in a line: Inhibition of bovine pancreatic trypsin using Na-benzoyl-D,L-Arg-pNA-HCl as substrate at 100 uM measured for 5 mins by spectrophotometric assay.
The species entered for assay [16] is Homo sapiens. The experiment in a line: Selectivity index, ratio of IC50 for human plasma thrombin to IC50 for human uPA.
Assay [17] is described as follows: Selectivity index, ratio of IC50 for bovine pancreatic trypsin to IC50 for human uPA.
The target of assay [18] is T4, Tissue-type plasminogen activator. The experiment in a line: Inhibition of recombinant human tPA using H-D-Ile-Pro-L-Arg-pNA-2HCl as substrate at 100 uM measured for 5 mins by spectrophotometric assay.
Target sequence in this assay (P00750 36-562 limits assumed): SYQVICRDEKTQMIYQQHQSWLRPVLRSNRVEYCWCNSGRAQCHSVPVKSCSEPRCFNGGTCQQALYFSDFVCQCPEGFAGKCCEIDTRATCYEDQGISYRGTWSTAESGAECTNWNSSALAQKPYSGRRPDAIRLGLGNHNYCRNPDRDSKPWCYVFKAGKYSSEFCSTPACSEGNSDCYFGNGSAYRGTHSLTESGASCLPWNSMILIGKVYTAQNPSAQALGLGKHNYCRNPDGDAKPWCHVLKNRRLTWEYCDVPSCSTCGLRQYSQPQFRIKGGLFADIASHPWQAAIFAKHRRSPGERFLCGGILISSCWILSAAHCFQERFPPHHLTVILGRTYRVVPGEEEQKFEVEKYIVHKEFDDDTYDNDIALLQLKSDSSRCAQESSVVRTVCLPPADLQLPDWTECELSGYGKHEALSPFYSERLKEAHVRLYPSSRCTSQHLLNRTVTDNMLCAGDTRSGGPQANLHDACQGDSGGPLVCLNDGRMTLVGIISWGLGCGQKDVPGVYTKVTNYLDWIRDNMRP
Assay [19] has as its target T5, Urokinase-type plasminogen activator. The experiment in a line: Tight binding inhibition of human uPA using pyro-Glu-Gly-Arg-pNA as substrate assessed as para-nitroaniline release from substrate measured for 5 mins by spectrophotometry based enzyme kinetics assay.
Assay [20] shares this target. The experiment in a line: Slow dissociating inhibition of human uPA using pyro-Glu-Gly-Arg-pNA as substrate assessed as para-nitroaniline release from substrate measured for 5 mins by spectrophotometry based enzyme kinetics assay.
For assay [21], the species on record is Homo sapiens. The experiment in a line: Selectivity index, ratio of IC50 for human plasma plasmin to IC50 for human uPA.
Assay [22] deals with T2, Plasminogen. The experiment in a line: Inhibition of human plasma plasmin using pyroGlu-Pro-Arg-pNA-HCl as substrate at 100 uM measured for 5 mins by spectrophotometric assay. It is filed as cell-free. An outline of the steps:
as §2

For assay [23], the species on record is Homo sapiens. The experiment in a line: Selectivity index, ratio of IC50 for purified human factor 10a to IC50 for human uPA.
In a further assay the target is T8, Coagulation factor VII (Homo sapiens, UniProt P08709).
T8 sequence (P08709 whole entry): T7 sequence (whole entry)
The experiment in a line: Inhibition of purified human factor 7a using MeSO2-Cha-Abu-Arg-pNA as substrate measured for 5 mins by spectrophotometric assay. A digest of the protocol: as §5

The species named for assay [24] is Homo sapiens. The experiment in a line: Selectivity index, ratio of IC50 for human plasma kallikrein to IC50 for human uPA.

T2 sequence (P00747 97-580 limits assumed): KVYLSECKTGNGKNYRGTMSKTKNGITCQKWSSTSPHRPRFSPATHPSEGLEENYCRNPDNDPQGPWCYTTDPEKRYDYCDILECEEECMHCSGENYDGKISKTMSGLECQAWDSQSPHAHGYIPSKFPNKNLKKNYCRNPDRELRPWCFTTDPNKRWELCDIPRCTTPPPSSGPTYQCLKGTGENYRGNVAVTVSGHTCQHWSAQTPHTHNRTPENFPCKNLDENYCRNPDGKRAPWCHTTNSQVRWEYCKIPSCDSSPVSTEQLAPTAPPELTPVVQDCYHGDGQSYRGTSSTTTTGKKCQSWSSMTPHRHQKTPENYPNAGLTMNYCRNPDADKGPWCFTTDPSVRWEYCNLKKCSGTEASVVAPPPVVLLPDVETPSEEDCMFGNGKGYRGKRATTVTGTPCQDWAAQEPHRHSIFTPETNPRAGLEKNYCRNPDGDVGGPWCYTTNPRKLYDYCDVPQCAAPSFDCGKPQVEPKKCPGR
T2 sequence (P00747 581-810 limits assumed): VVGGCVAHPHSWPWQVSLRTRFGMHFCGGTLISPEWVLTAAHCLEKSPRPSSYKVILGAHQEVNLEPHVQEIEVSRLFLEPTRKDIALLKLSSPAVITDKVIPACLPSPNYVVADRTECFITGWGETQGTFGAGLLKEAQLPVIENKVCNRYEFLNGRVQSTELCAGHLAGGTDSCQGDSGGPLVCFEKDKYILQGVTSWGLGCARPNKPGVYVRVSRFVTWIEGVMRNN
T3 sequence (P00742 41-179 limits assumed): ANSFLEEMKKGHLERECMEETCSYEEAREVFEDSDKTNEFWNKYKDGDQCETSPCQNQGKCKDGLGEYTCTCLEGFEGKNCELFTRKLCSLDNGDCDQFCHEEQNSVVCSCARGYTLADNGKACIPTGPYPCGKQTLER
T3 sequence (P00742 235-488 limits assumed): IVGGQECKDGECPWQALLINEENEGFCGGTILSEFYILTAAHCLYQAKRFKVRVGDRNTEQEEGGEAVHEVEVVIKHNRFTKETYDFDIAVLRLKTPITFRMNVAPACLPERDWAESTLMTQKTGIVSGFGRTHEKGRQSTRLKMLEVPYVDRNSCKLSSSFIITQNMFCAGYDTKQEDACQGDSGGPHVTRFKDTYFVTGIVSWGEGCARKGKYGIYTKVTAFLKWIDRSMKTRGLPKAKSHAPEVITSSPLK
T6 sequence (P03952 20-390 limits assumed): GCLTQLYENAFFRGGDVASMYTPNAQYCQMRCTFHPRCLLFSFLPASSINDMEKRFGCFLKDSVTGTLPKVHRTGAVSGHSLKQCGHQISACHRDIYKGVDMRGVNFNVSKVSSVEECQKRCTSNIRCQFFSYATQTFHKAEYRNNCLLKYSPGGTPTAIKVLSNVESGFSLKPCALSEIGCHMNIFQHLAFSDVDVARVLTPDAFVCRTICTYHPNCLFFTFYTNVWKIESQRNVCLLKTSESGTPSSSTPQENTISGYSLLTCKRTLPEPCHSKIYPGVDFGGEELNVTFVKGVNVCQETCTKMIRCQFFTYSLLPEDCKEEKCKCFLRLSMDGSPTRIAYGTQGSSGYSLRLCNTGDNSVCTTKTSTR
T6 sequence (P03952 391-638 limits assumed): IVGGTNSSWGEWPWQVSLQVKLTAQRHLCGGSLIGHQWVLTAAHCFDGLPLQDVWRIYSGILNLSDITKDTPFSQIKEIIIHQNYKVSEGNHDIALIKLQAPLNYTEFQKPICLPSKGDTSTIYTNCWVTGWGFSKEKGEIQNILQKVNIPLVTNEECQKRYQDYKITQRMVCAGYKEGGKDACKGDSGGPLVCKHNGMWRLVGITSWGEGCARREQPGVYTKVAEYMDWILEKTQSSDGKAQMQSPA

With `CCOC(=O)c1ccc(OC(=O)CCCCCNC(=N)N)cc1` [GABEXATE], the concentration for half-maximal inhibition (IC50) was 7.12 µM in assay [1]; 0.687 µM at Prothrombin [2]; 1.55 µM against Plasminogen [3]; 4.61 µM against Coagulation factor X [4]; 15.4 µM in assay [5]; 0.431 µM in [6]. Moreover, half-maximal inhibition on Plasma kallikrein [7] (IC50) required 1.35 µM.

In the case of `N=C(N)c1ccc(/C=C2/N=C(c3ccccc3)OC2=O)cc1`, the IC50 in assay [1] stood at 3.18 µM; against Prothrombin [2], 56.1 µM; at Plasminogen [3], 0.34 µM; against Coagulation factor X [4], 6.47 µM; in assay [5], 68.5 µM; in [6], 8.67 µM. At Plasma kallikrein [7], 1.34 µM corresponded to half-maximal inhibition (IC50). The molecule further showed an inhibition in assay [8] of 0%.

Turning to `N=C(N)c1ccc(CNC(=O)[C@H](CO)NC(=O)[C@@H](CO)NS(=O)(=O)Cc2ccccc2)cc1`, the affinity in assay [9] corresponds to a Ki of 0.02 µM.

Take `CCCCNC(=O)c1ccn2c(NCc3ccc(NC(=N)N)cc3)cnc2c1`: the half-inhibitory concentration (IC50) in assay [1] was greater than 100 µM; against Prothrombin [2] it was greater than 100 µM; against Plasminogen [3], greater than 100 µM; at Coagulation factor X [4] it was greater than 100 µM; in assay [5], greater than 100 µM; in assay [6], 0.097 µM. The concentration for half-maximal inhibition (IC50) against Plasma kallikrein [7] and on Coagulation factor VII was greater than 100 µM each time. For the same molecule, the inhibition against Plasma kallikrein [10] came to 2.8%; at Prothrombin [13], 19.2%; at Coagulation factor X [14], 41.8%; in the assay filed under Bos taurus, 42.7%; in [18], 8%; in assay [8], 1.4%. The inhibition on Plasminogen [22] was found to be 13.6%. In addition, the Ratio IC50 (in the assay filed under Homo sapiens [11]; in the assay listed under Homo sapiens [12]; in the assay listed under Homo sapiens [16]; in assay [17]; in the assay filed under Homo sapiens [21]; in the assay listed under Homo sapiens [23]) was greater than 1000 throughout. Moreover, the Ratio IC50 in the assay filed under Homo sapiens [24] is greater than 1000. Moreover, the inhibition entry in [15], in assay [19] and in assay [20] was “Active” throughout.
